{"source": "the RNAGym collection of RNA variant scans (doi:10.1126/science.aae0568)", "parents": {"B1": {"name": "tRNA (parent)", "chain": "GUUCCGUUGGCGUAAUGGUAACGCGUCUCCCUCCUAAGGAGAAGACUGCGGGUUCGAGUCCCGUACGGAACG"}}, "note": "This sample holds only a part of the variants without activity.", "data": [{"variants_of": "B1", "experiment": "yeast fitness relative to wild type (ratio to wild type); higher = fitter; tRNA-Arg(CCU), competitive growth, 37 C, YPD", "in_short": "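Changes in genotype frequencies gave Darwinian fitness relative to wild type. Frequencies were read by 100-nucleotide paired-end sequencing of gene amplicons before and after pooled Saccharomyces cerevisiae strains, carrying tRNA-Arg(CCU) gene variants at the native locus, were competed in YPD at 37°C for 24 hours in six replicates. A genotype was kept only with ≥ 100 starting reads, and estimates < 0.5 were set to 0.5.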", "values": [{"variant": "A45U C46U", "yeast fitness": 1.09}, {"variant": "A45G C49A C62A", "yeast fitness": "≤ 0.5"}, {"variant": "G44A C61G", "yeast fitness": 0.597}, {"variant": "A43G G56A", "yeast fitness": 0.86}, {"variant": "A42U G52A", "yeast fitness": 0.808}, {"variant": "A43C C49G C61A", "yeast fitness": 0.702}, {"variant": "A43C G44A", "yeast fitness": 1.01}, {"variant": "A43G A45C C46U", "yeast fitness": 0.578}, {"variant": "A45G G50C U54A G67A", "yeast fitness": 0.803}, {"variant": "A43G A45C G51A", "yeast fitness": "≤ 0.5"}, {"variant": "A42U G48C C61A", "yeast fitness": 0.643}, {"variant": "A43U G48A C61G A70C", "yeast fitness": "≤ 0.5"}, {"variant": "A43G A57C", "yeast fitness": 0.525}, {"variant": "A43U C60G A70C", "yeast fitness": 0.599}, {"variant": "G44C G68A", "yeast fitness": 0.937}, {"variant": "G44C C66U A70C", "yeast fitness": 0.88}, {"variant": "G44A C49U C62A G67C", "yeast fitness": "≤ 0.5"}, {"variant": "A42U G48A", "yeast fitness": 0.895}, {"variant": "A43C A45G A69C", "yeast fitness": 0.643}, {"variant": "A43C G50A G67A", "yeast fitness": "≤ 0.5"}, {"variant": "G44A A45G G51C C66U A69C", "yeast fitness": 0.576}, {"variant": "G44A C46U G58A", "yeast fitness": 0.687}, {"variant": "A45C C55G", "yeast fitness": 0.528}, {"variant": "A43U G48A U53A", "yeast fitness": 0.506}, {"variant": "A42U G44C A65C", "yeast fitness": "≤ 0.5"}, {"variant": "A45C G48C G50A U53C C66A", "yeast fitness": "≤ 0.5"}, {"variant": "G44A G56C C62U", "yeast fitness": 0.695}, {"variant": "G44C G50A A69U", "yeast fitness": 0.63}, {"variant": "A43G A45G C55U G68A", "yeast fitness": "≤ 0.5"}, {"variant": "A45C A57U A65C", "yeast fitness": 0.617}, {"variant": "A42U G51A C60G G63A", "yeast fitness": "≤ 0.5"}, {"variant": "A45C U59G", "yeast fitness": 0.713}, {"variant": "A45C G48C A69U", "yeast fitness": 0.675}, {"variant": "A45C G58A", "yeast fitness": 0.977}, {"variant": "A45C G58C", "yeast fitness": 1.06}, {"variant": "A43U A65G C66U", "yeast fitness": 0.794}, {"variant": "A45C C49U G63A", "yeast fitness": 0.74}, {"variant": "A45C C66G", "yeast fitness": 0.586}, {"variant": "A43G U47A U53A", "yeast fitness": "≤ 0.5"}, {"variant": "A42U G48A A65U", "yeast fitness": 0.706}, {"variant": "G44A C46A", "yeast fitness": 0.835}, {"variant": "G44A C46G", "yeast fitness": 0.928}, {"variant": "A43U A70U", "yeast fitness": 1.06}, {"variant": "G44C C55U", "yeast fitness": 0.731}, {"variant": "A43C C55A A57C", "yeast fitness": "≤ 0.5"}, {"variant": "A43G G67C", "yeast fitness": 0.872}, {"variant": "G44U A70C", "yeast fitness": 0.813}, {"variant": "A43U C62U", "yeast fitness": 1.01}, {"variant": "A43U C62G", "yeast fitness": 0.805}, {"variant": "G44A U54C G56C", "yeast fitness": "≤ 0.5"}, {"variant": "A43C C55U C66G", "yeast fitness": "≤ 0.5"}, {"variant": "A45U C55U C62A", "yeast fitness": "≤ 0.5"}, {"variant": "A43U C62G C66A A69C", "yeast fitness": 0.67}, {"variant": "A45C G51C U64C", "yeast fitness": "≤ 0.5"}, {"variant": "A45C U53A C60G", "yeast fitness": 0.536}, {"variant": "G44C C66U", "yeast fitness": 0.692}, {"variant": "A43G G50A G68U", "yeast fitness": "≤ 0.5"}, {"variant": "A45C C46G C49A A69U", "yeast fitness": "≤ 0.5"}, {"variant": "A43U G48C U54C C60A U64A", "yeast fitness": "≤ 0.5"}, {"variant": "A43G C49U U54C", "yeast fitness": 0.522}, {"variant": "A43G C61U A65U", "yeast fitness": 0.567}, {"variant": "A43C C61A", "yeast fitness": 0.776}, {"variant": "A43C C61U", "yeast fitness": 0.956}, {"variant": "G44A G58C", "yeast fitness": 0.911}, {"variant": "G44A G58A", "yeast fitness": 0.955}, {"variant": "A43U A65U C66A", "yeast fitness": "≤ 0.5"}, {"variant": "A43C G48C", "yeast fitness": 0.933}, {"variant": "A43C G67U", "yeast fitness": 0.849}, {"variant": "A45C G50A A57G", "yeast fitness": 0.665}, {"variant": "G44A A45U", "yeast fitness": 0.885}, {"variant": "G44U G52A C55G A69U", "yeast fitness": "≤ 0.5"}, {"variant": "A45U C46G G63A", "yeast fitness": "≤ 0.5"}, {"variant": "A45U A65G G68A", "yeast fitness": 0.73}, {"variant": "A43G C60A C66G", "yeast fitness": "≤ 0.5"}, {"variant": "A43G A45U C46U", "yeast fitness": 0.604}, {"variant": "A45G A70U", "yeast fitness": 0.913}, {"variant": "A45G A70G", "yeast fitness": 1.19}, {"variant": "A43U G68A", "yeast fitness": 0.669}, {"variant": "A43U G68C", "yeast fitness": 0.815}, {"variant": "A42U C66U", "yeast fitness": 0.793}, {"variant": "A43U C46A A69C", "yeast fitness": 0.734}, {"variant": "A43G C49U C60A C62A", "yeast fitness": "≤ 0.5"}, {"variant": "A43G U64A A69U", "yeast fitness": 0.648}, {"variant": "A45C G51A C55A", "yeast fitness": 0.516}, {"variant": "A43G G56C A69U", "yeast fitness": 0.683}, {"variant": "G44A C60G", "yeast fitness": 0.667}, {"variant": "G44C G52A A69G", "yeast fitness": "≤ 0.5"}, {"variant": "A45G A57C", "yeast fitness": 0.668}, {"variant": "A45U A57G", "yeast fitness": 0.917}, {"variant": "A43C G52A C55U C60A", "yeast fitness": "≤ 0.5"}, {"variant": "A43C A57U", "yeast fitness": 0.678}, {"variant": "A43G U59G", "yeast fitness": 0.842}, {"variant": "A43G U59C", "yeast fitness": 0.863}, {"variant": "G44C G50C U54G C61G U64C", "yeast fitness": "≤ 0.5"}, {"variant": "A43U U59A", "yeast fitness": 0.807}, {"variant": "A42U G58C", "yeast fitness": 0.924}, {"variant": "A42U G58A", "yeast fitness": 0.939}, {"variant": "A43G G44A G56C C62U", "yeast fitness": "≤ 0.5"}, {"variant": "A45G G48A G56C C60G", "yeast fitness": "≤ 0.5"}, {"variant": "A43U G51A C55U", "yeast fitness": "≤ 0.5"}, {"variant": "A43G U64G", "yeast fitness": 0.64}, {"variant": "G44C G56A C66U", "yeast fitness": 0.634}, {"variant": "G44C C62U", "yeast fitness": 0.902}, {"variant": "A43C C62U", "yeast fitness": 0.93}, {"variant": "A45G C62A A69C", "yeast fitness": 0.595}, {"variant": "A43G G58U", "yeast fitness": 0.707}, {"variant": "A42U G63A G68C", "yeast fitness": 0.544}, {"variant": "A43U G58C", "yeast fitness": 0.892}, {"variant": "A43G U47C C62U", "yeast fitness": 0.644}, {"variant": "A45C C60U A70G", "yeast fitness": 0.683}, {"variant": "A43G A69C", "yeast fitness": 0.935}, {"variant": "A45C G52A U53C G58A C62G", "yeast fitness": "≤ 0.5"}, {"variant": "A45C U59C A70C", "yeast fitness": 0.741}, {"variant": "A45U C60U G68A", "yeast fitness": 0.575}, {"variant": "A42U G50A A65C", "yeast fitness": "≤ 0.5"}, {"variant": "G44C U54A C61A", "yeast fitness": 0.561}, {"variant": "G44A G63C", "yeast fitness": 0.826}, {"variant": "G44A G63A", "yeast fitness": 0.97}, {"variant": "G44C G56C", "yeast fitness": 0.58}, {"variant": "G44A C55U U64A A69C", "yeast fitness": "≤ 0.5"}, {"variant": "A43C G52A A69U", "yeast fitness": 0.508}, {"variant": "G44C A45U U53C", "yeast fitness": 0.605}, {"variant": "A45C G58A C62U A69C", "yeast fitness": 0.59}, {"variant": "A43U C46G", "yeast fitness": 0.829}, {"variant": "A43U C46A", "yeast fitness": 0.98}, {"variant": "A45U C46A G63A", "yeast fitness": 1.06}, {"variant": "A43G G63A", "yeast fitness": 0.745}, {"variant": "G44A", "yeast fitness": 0.982}, {"variant": "G44U", "yeast fitness": 1.01}, {"variant": "G44C", "yeast fitness": 0.985}, {"variant": "A43U C49A", "yeast fitness": 0.756}, {"variant": "A43U C49U", "yeast fitness": 1.09}, {"variant": "A43C U47A G58C", "yeast fitness": 0.689}, {"variant": "A45C U54G", "yeast fitness": 0.605}, {"variant": "A43C G63C", "yeast fitness": 0.692}, {"variant": "A43C G63A", "yeast fitness": 0.929}, {"variant": "A45C G52C", "yeast fitness": 0.762}, {"variant": "A45G G56A", "yeast fitness": 1.1}, {"variant": "A43U G48C C55U", "yeast fitness": "≤ 0.5"}, {"variant": "A43G U47C", "yeast fitness": 1.04}, {"variant": "A43G U47A", "yeast fitness": 0.88}, {"variant": "G44C G63C G68A", "yeast fitness": "≤ 0.5"}, {"variant": "A43C U54C", "yeast fitness": 0.876}, {"variant": "A45U C49A", "yeast fitness": 0.57}, {"variant": "G44C G67C", "yeast fitness": 0.823}, {"variant": "A45C G48A G67A", "yeast fitness": 0.829}, {"variant": "A42U G63A G68C A69C", "yeast fitness": "≤ 0.5"}, {"variant": "A45G G51A G67A", "yeast fitness": 0.601}, {"variant": "A42U G51C C62U C66U", "yeast fitness": 0.708}, {"variant": "G44C A69G", "yeast fitness": 1.04}, {"variant": "A45C A70C", "yeast fitness": 1.05}, {"variant": "A43G C61U", "yeast fitness": 0.887}, {"variant": "A43G C46U", "yeast fitness": 0.92}, {"variant": "A43C C46U G56C", "yeast fitness": 0.506}, {"variant": "A43U C60U G67C", "yeast fitness": 0.636}, {"variant": "G44C G56A A57G", "yeast fitness": 0.543}, {"variant": "A45C G52A A69C", "yeast fitness": 0.568}, {"variant": "A45C C46G G51C", "yeast fitness": 0.546}, {"variant": "A42U G50A C60G", "yeast fitness": 0.614}, {"variant": "A43G C61A G67A", "yeast fitness": "≤ 0.5"}, {"variant": "A43U C60G", "yeast fitness": 0.655}, {"variant": "A43U C46G U54A", "yeast fitness": 0.538}, {"variant": "A45U A65G A70C", "yeast fitness": 0.754}, {"variant": "A45C A57C", "yeast fitness": 0.573}, {"variant": "A45C A57U", "yeast fitness": 0.682}, {"variant": "A43U C55A", "yeast fitness": 0.613}, {"variant": "A43U C55U", "yeast fitness": 0.768}]}]}
